The source made the active and inactive calls. The rule behind the calls is not given here.
Tests used:
[1] = biological target: T1, Acyl-CoA (8-3)-desaturase (Rattus norvegicus, UniProt Q920R3); experiment: Inhibition of D5D in Sprague-Dawley rat liver microsomes using [14C]DGLA as substrate preincubated for 5 mins measured after 120 mins
Acyl-CoA 6-desaturase = Acyl-CoA 6-desaturase (Rattus norvegicus, UniProt Q9Z122); experiment: Inhibition of D6D in Sprague-Dawley rat liver microsomes using [14C]LA as substrate preincubated for 5 mins measured after 30 mins
Acyl-CoA desaturase 1 = biological target: T2, Acyl-CoA desaturase 1 (Rattus norvegicus, UniProt P07308); experiment: Inhibition of SCD in Sprague-Dawley rat liver microsomes using [14C]stearoyl-CoA as substrate preincubated for 5 mins measured after 30 mins
T2 sequence (P07308 whole entry): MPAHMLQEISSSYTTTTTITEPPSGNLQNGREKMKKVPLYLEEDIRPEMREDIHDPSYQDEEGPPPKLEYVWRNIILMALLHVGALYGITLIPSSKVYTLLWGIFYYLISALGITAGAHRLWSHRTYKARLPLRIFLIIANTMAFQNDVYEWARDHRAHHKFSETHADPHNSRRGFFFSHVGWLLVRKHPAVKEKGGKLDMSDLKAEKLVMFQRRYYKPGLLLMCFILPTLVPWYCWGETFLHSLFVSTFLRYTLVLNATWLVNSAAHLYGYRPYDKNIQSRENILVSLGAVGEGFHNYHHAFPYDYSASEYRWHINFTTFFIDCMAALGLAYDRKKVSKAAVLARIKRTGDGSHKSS

[2] = biological target: T3, Acyl-CoA (8-3)-desaturase (Homo sapiens, UniProt O60427); experiment: Inhibition of D5D in human HepG2 cells using [14C]DGLA as substrate preincubated for 30 mins followed by substrate addition measured after 3 hrs; type: cell-based
Target sequence in this assay (O60427 whole entry): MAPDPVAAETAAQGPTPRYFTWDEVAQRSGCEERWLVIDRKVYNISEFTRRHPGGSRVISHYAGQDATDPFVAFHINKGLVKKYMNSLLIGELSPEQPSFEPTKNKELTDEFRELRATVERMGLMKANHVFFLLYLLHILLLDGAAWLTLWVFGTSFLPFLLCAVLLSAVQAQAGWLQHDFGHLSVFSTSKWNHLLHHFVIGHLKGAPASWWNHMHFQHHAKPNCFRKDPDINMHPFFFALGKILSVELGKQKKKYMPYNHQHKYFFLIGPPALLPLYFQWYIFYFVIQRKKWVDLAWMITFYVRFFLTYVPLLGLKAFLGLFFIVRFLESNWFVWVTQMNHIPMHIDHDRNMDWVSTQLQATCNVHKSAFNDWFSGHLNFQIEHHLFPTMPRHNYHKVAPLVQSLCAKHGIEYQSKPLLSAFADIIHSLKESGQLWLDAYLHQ

[3] = biological target: T1, Acyl-CoA (8-3)-desaturase; experiment: Inhibition of D5D in rat RLN10 cells using [14C]DGLA as substrate preincubated for 30 mins followed by substrate addition measured after 3 hrs; type: cell-based
[4] = biological target: T1, Acyl-CoA (8-3)-desaturase; experiment: Binding affinity to D5D in Sprague-Dawley rat liver microsomes after 150 mins by liquid scintillation counting; conditions: read-out: Kd(app)
How it was run: (§1)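 Filter binding with [³H]T-3364366 as probe on rat liver microsomes, incubated 150 min. Specific binding is total minus nonspecific. In displacement runs, DMSO serves as 100% and 10 μM nonlabeled T-3364366 as 0%. Mean ± SEM, n = 3; apparent Kd reported with 95% CI.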

[5] = biological target: Acyl-CoA (8-3)-desaturase (Rattus norvegicus) (UniProt Q920R3); experiment: Binding affinity to D5D in Sprague-Dawley rat liver microsomes at 1.2 to 20 nM measured up to 2.5 hrs by liquid scintillation counting; conditions: TDE = time-dependent effect
How it was run: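 Time course: various [³H]T-3364366 concentrations incubated with microsomal D5D. Specific binding determined at several time points up to 2.5 h.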

[6] = biological target: Acyl-CoA (8-3)-desaturase (Rattus norvegicus) (UniProt Q920R3); experiment: Reversible binding affinity to D5D in Sprague-Dawley rat liver microsomes assessed as compound bound to protein at 6 nM preincubated for 150 mins followed by 2 fold dilution by 10 uM of T-3364366 measured after 21 hrs by liquid scintillation counting relative to control
How it was run: (§2)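 Binary complex formed by preincubating [³H]T-3364366 (6.0 nM) with microsomal D5D for 150 min. Mixture then diluted 2-fold with excess nonlabeled T-3364366 (10 μM) to block rebinding. Residual specific binding followed over time to 21 h. Dissociation half-life fitted with 95% CI, without correcting for time-dependent loss of binding.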

[7] = biological target: Acyl-CoA (8-3)-desaturase (Rattus norvegicus) (UniProt Q920R3); experiment: Reversible binding affinity to D5D in Sprague-Dawley rat liver microsomes assessed as dissociation half life at 6 nM preincubated for 150 mins followed by 2 fold dilution by 10 uM of T-3364366 by liquid scintillation counting; how it was run: as §2
[8] = biological target: Acyl-CoA (8-3)-desaturase (Rattus norvegicus) (UniProt Q920R3); experiment: Reversible binding affinity to D5D in Sprague-Dawley rat liver microsomes after 150 mins in presence of trichloroacetate by liquid scintillation counting
[9] = biological target: T3, Acyl-CoA (8-3)-desaturase; experiment: Inhibition of D5D in human HepG2 cells using [14C]DGLA as substrate assessed as suppression of [14C]AA production at 10 uM preincubated for 3 hrs followed by compound washout and addition of substrate measured after 4 hrs by liquid scintillation counting; type: cell-based
How it was run: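 HepG2 cells treated with compound for 3 h, then washed three times. Cells pulsed with [¹⁴C]DGLA and incubated a further 4 h. [¹⁴C]AA production normalized: DMSO as 100%, 10 μM T-3364366 without washout as 0%. Mean ± SEM, n = 4.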
Target sequence in this assay (O60427 whole entry, looked up): as the sequence (O60427 whole entry) above

[10] = AUC(0 to 8 hrs) in mouse at 0.10 mg/kg, iv administered in cassette mode; type: ADME, organism-based; set-up: dose 0.1 mg/kg, route intravenous; conditions: in vivo, 0.1 mg/kg
How it was run: (§3)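 Mouse cassette dosing, n = 3 per group. Given iv at 0.10 mg/kg or orally. Plasma AUC taken over 0–8 h. Total clearance, Vdss and MRT derived from the iv arm. Bioavailability F computed as a percentage.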

[11] = AUC(0 to 8 hrs) in mouse at 1 mg/kg, po administered in cassette mode; type: ADME, organism-based; set-up: dose 1 mg/kg, route oral; conditions: in vivo; how it was run: as §3
[12] = Total clearance in mouse at 0.10 mg/kg, iv administered in cassette mode; type: ADME, organism-based; conditions: in vivo, 0.1 mg/kg; how it was run: as §3
[13] = Volume of distribution in steady state in mouse at 0.10 mg/kg, iv administered in cassette mode; type: ADME, organism-based; conditions: in vivo, 0.1 mg/kg, read-out: Vdss; how it was run: as §3
[14] = MRT in mouse at 0.10 mg/kg, iv administered in cassette mode; type: ADME, organism-based; conditions: in vivo, 0.1 mg/kg; how it was run: as §3
[15] = MRT in mouse at 1 mg/kg, po administered in cassette mode; type: ADME, organism-based; conditions: in vivo
[16] = Oral bioavailability in mouse at 1 mg/kg administered in cassette mode; type: ADME, organism-based; conditions: in vivo; how it was run: as §3
Homo sapiens = species: Homo sapiens; experiment: Binding affinity to recombinant D6Db5 (1 to 100 residues)/D5Ddes (100 to 444 residues) domain swapped mutant (unknown origin) expressed in baculovirus at 5 to 25 nM after 150 mins by liquid scintillation counting
[17] = biological target: T3, Acyl-CoA (8-3)-desaturase; experiment: Binding affinity to recombinant wild type D5D (unknown origin) expressed in baculovirus at 5 to 25 nM after 150 mins by liquid scintillation counting
Target sequence in this assay (O60427 whole entry, looked up): as the sequence (O60427 whole entry) above

[18] = biological target: Acyl-CoA (8-3)-desaturase (Rattus norvegicus) (UniProt Q920R3); experiment: Displacement of [3H]T-3364366 from D5D in Sprague-Dawley rat liver microsomes after 150 mins by liquid scintillation counting; how it was run: as §1
[19] = biological target: T3, Acyl-CoA (8-3)-desaturase; experiment: Ratio of inhibition of D5D in human HepG2 cells preincubated for 30 mins followed by [14C]DGLA substrate addition measured after 3 hrs to inhibition of D5D in human HepG2 cells assessed as inhibition of [14C]AA production preincubated for 3 hrs followed by compound washout and addition of [14C]DGLA substrate measured after 4 hrs; type: cell-based
Target sequence in this assay (O60427 whole entry, looked up): as the sequence (O60427 whole entry) above

[20] = biological target: Acyl-CoA (8-3)-desaturase (Rattus norvegicus) (UniProt Q920R3); experiment: Displacement of [3H]T-3364366 from D5D in Sprague-Dawley rat liver microsomes at high concentrations after 150 mins by liquid scintillation counting; how it was run: as §1

Sequence of Acyl-CoA (8-3)-desaturase (Rattus norvegicus) (Q920R3 whole entry, looked up): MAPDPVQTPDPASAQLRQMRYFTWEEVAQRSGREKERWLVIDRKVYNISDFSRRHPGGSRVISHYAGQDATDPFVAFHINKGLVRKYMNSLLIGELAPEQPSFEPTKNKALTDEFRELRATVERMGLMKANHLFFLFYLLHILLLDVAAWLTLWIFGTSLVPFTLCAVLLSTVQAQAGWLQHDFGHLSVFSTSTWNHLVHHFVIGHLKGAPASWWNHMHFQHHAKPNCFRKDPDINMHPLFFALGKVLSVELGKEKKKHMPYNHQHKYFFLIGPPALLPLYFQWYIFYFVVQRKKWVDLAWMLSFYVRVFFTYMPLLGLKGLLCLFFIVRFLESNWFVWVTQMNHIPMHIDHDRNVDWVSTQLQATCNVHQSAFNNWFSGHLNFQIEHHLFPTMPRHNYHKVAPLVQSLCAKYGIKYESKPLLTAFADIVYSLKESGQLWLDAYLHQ
T1 sequence (Q920R3 whole entry): as the sequence (Q920R3 whole entry, looked up) above
Sequence of Acyl-CoA 6-desaturase (Q9Z122 whole entry): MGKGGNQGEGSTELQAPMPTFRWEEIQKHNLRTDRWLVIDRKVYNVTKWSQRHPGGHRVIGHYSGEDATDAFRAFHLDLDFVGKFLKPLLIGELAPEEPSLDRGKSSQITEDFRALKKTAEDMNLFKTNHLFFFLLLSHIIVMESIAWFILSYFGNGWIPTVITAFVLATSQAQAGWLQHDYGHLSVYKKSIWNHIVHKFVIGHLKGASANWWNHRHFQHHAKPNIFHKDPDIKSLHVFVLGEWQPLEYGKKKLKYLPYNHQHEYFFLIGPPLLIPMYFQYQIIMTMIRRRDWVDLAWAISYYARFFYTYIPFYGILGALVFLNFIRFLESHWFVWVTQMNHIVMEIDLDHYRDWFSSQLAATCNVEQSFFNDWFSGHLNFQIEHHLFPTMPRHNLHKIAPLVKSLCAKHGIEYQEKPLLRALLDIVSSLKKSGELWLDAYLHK

For `CC(=O)NCCSc1nc2cscc2c(=O)n1-c1ccc(OCC(F)(F)F)cc1`, the IC50 [1] was 19 nM, the IC50 (Acyl-CoA 6-desaturase) was 6200 nM and the IC50 (Acyl-CoA desaturase 1) was > 10000 nM. For the same molecule, the IC50 [2] was 1.9 nM, the IC50 [3] was 2.1 nM and the Kd [4] was 2.7 nM. The Activity [5] was “Tde”, the Activity [6] was < 10% and the T1/2 [7] was 2 h. The Activity [8] was “Active”, the inhibition [9] was “Active” and the AUC(0-t) at 6 h [10] was 65 ng·h/mL. The AUC(0-t) at 6 h [11] was 260 ng·h/mL, the clearance [12] was 25 mL/min/kg and the Vd [13] was 1.1 L/kg. The MRT [14] was 0.65 h, the MRT [15] was 1.8 h and the bioavailability [16] was 41%. The Activity (Homo sapiens) was “Active” and the Activity [17] was “Active”.
For `Cc1cn([C@H]2C[C@@H](O)[C@@H](COC(c3ccccc3)(c3ccccc3)c3ccccc3)O2)c(=O)[nH]c1=O`, the inhibition [18] was “Active”.
In the case of `Nc1ccccc1C(=O)Nc1cccc(Cl)c1`, the IC50 [1] is reported as 160 nM, the IC50 (Acyl-CoA 6-desaturase) is reported as > 10000 nM and the IC50 (Acyl-CoA desaturase 1) is reported as > 10000 nM. The IC50 [2] was 29 nM, the IC50 [3] was 26 nM and the inhibition [18] was “Active”. It also gave a Ratio [19] of 1000.
In the case of `N#CC(CCCN1CCN(/N=C/c2cccnc2)CC1)(c1ccccc1)c1ccccc1`, the inhibition [20] is reported as “Active”.
For `COc1ccc(OC)c(NC(=O)Nc2cccc(F)c2)c1`, the inhibition [18] was “Active”.
For `Cc1ccc2c(c1)Nc1cc(C)ccc1CC2`, the inhibition [18] was “Active”.

From ChEMBL document CHEMBL4431397, “T-3364366 Targets the Desaturase Domain of Delta-5 Desaturase with Nanomolar Potency and a Multihour Residence Time” (ACS Med Chem Lett, 2016)
